An excerpt weighted towards active compounds, which were near 1.4% of everything screened.
Furin inhibitor: human furin inhibitors, primary screen, biochemical, fluorescence intensity | inhibition, % at 20 µM or 30 µM | hit rate 0.061% among 220,000 | purified furin, fluorogenic substrate cleavage; in the data active = inhibition above about 25%
thrombin 1536: human alpha-thrombin inhibitors, primary screen, counter-screen for coagulation protease inhibitor project, biochemical, 1536-well, fluorogenic AMC substrate. inhibition, % at 5 µM. hit rate 0.26% among 220,000. Prothrombin (Homo sapiens), P00734. Boc-VPR-AMC fluorogenic substrate cleavage;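 active = inhibition at or above 40%; inactive = inhibition below 40%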;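 also: 0% = enzyme with no compound and 100% = wells without enzyme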
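System: human alpha-thrombin protein; Compound dosing: one concentration per compound, 5 µM, with 0.2% DMSO; Timing: reaction at room temperature; Technique: AMC fluorescence, 355/460 nm; Controls: enzyme without compound as high, wells lacking enzyme as low.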
KLK5 inh: human KLK5 protease inhibitors, primary screen, biochemical, 1536-well | AID 873, 2007 | Kallikrein-5 (Homo sapiens), Q9Y337 | hit rate 0.59% among 210,000 | inhibition, % at 5 µM | recombinant hK5, fluorogenic AMC substrate cleavage;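 active = inhibition of 40% or more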;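 also: 0% = enzyme controls without compound and 100% = no-enzyme blanks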
m-calpain inh: inhibitors of pig calpain II, primary screen, biochemical, fluorogenic peptide substrate, 1536-well. AID 1236, 2008. hit rate 0.37% among 220,000. inhibition, % at 16 µM. purified calpain II, 30 min;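 active = inhibition above about 50%, limit read from the data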
FXIa inh 1536: human FXIa protease inhibitors, primary screen, biochemical, 1536-well; hit rate 0.14% among 220,000; Coagulation factor XI (Homo sapiens), P03951; inhibition, % at 5 µM; purified FXIa, Boc-Glu-Ala-Arg-AMC fluorogenic substrate;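 active = inhibition of at least 40%; inactive = inhibition below 40%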;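 also: fluorescence of freed AMC excited at 355 nm; 0% = enzyme without compound and 100% = no enzyme blank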
Target sequence (P03951 19-387 limits assumed): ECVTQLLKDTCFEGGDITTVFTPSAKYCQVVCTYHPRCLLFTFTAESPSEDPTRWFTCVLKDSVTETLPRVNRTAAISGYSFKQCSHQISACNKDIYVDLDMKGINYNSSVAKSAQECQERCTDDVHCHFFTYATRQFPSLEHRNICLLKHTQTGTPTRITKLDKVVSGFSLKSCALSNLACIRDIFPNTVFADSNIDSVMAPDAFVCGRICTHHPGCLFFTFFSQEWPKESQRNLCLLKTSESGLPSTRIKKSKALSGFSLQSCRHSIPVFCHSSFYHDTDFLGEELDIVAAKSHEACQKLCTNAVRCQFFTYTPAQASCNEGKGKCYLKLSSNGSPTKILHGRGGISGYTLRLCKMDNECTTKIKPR
Target sequence (P03951 388-625 limits assumed): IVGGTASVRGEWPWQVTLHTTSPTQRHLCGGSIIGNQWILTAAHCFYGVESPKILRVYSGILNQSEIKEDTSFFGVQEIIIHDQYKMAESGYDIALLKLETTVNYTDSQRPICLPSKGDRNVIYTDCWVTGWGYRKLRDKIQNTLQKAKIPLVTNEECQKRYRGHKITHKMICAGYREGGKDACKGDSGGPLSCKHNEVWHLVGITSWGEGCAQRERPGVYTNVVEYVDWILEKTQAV
FXIIa inh: human FXIIa protease inhibitors, primary screen, biochemical, 1536-well; Coagulation factor XII (Homo sapiens), P00748; inhibition, % at 5 µM; hit rate 0.3% among 220,000; purified FXIIa, Boc-QGR-AMC fluorogenic substrate, 2 h; in the data active = inhibition above about 40%;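 also: 0% = enzyme with no compound and 100% = blank without enzyme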
Active calls of the source: *; i = inactive; / = not tested or not shown.

SMILES	Furin inhibitor	thrombin 1536	KLK5 inh	m-calpain inh	FXIa inh 1536	FXIIa inh
O=C(NC1CCCC1)C(c1ccccn1)N(C(=O)c1csnn1)C1CC1 (stereo unspecified)	-17	2	-4	8	44*	15
O=C1OCc2ccc(NC(=O)C3CC3)cc21	-19	-3	-2	-8	-2	3
CC(C)COc1ccc(CSCCNC(=S)Nc2ccccc2)cc1	-3	36	-21	65*	-18	-3
CCc1nc2oc3ccccc3c(=O)c2c(=O)n1Cc1ccccc1	-12	-2	-7	21	0	-3
C=C(C)Cc1c(C)c(C#N)c2nc3ccccc3n2c1N1CCCCC1	-23	5	7	-141	-11	18
Cc1cc(/C(N)=N/OC(=O)c2ccc(Cl)cc2)no1	-23	-2	44*	20	-6	8
Cc1onc(-c2ccccc2)c1C(=O)NCc1ccco1	-23	0	6	-1	-1	13
CC(C)C(=O)N1CCN(c2ccccc2N)CC1	-25	-4	-1	81*	-3	8
COc1ccc(N2C(N)=C(C#N)C(c3cccnc3)C3=C2CC(C)(C)CC3=O)cc1 (stereo unspecified)	-12	20	51*	-23	10	23
Clc1cc(Cl)c(OCc2nc(-c3ccccn3)no2)cc1Cl	-11	-15	1	-7	-1	-7
Cc1ccc(C(C)C)c(OCCN)c1	-23	-13	-25	15	-8	4
O=C(N/N=C/c1c[nH]c2ccccc12)c1cc(-c2cccc3ccccc23)n[nH]1	-10	43*	25	-18	7	-4
c1ccc(-c2ccc(-n3ccnc3)cc2)cc1	-20	-3	-14	6	3	13
CCOc1cc2c3c(c1)C1(C(=O)N3C(C)(C)CC2C)C(C#N)=C(N)N2C(=C1C#N)Nc1ccccc12 (stereo unspecified)	-6	-7	-19	6	8	8
O=P(O)(O)COc1ccccc1P(=O)(c1ccccc1)c1ccccc1	-17	3	2	1	2	11
CCn1c(C)nc2cc(C(=O)n3cc(C(=O)c4ccccc4O)cn3)ccc21	-30	-5	-2	-1	14	37
CCOC(=O)CC1C(=O)NCCN1Cc1cccc(C(F)(F)F)c1 (stereo unspecified)	-26	-7	40*	10	-8	-4
CC1Cc2ccccc2N1C(=O)C1CCCN(S(=O)(=O)c2cccc3nsnc23)C1 (stereo unspecified)	-9	-6	-11	55*	-3	0
CCOCC(=O)Nc1nc2ccc(C)cc2s1	-16	-5	-26	11	-4	-4
CC(C)(C)SCCNS(=O)(=O)c1ccc2ccccc2c1	-12	-2	-15	49	7	12
O=C(NNC(=O)c1cccs1)c1ccc(Br)o1	-15	17	-14	-4	43*	18
O=C(CNC(=S)N(Cc1ccccc1)Cc1ccccc1F)NCc1ccccc1	-10	-6	-3	54*	-2	12
CCCOP(=O)(c1ccc(N(C)C)cc1)C(O)c1ccncc1 (stereo unspecified)	-28	66*	15	4	11	15
CCCC1=NN(C(=O)Cc2ccc([N+](=O)[O-])cc2)C(O)(C(F)(F)F)C1 (stereo unspecified)	-12	-2	-23	18	-7	-4
CN(C)C(=S)Nc1nc2ccccc2s1	0	0	13	18	12	17
SMILES	Furin inhibitor	thrombin 1536	KLK5 inh	m-calpain inh	FXIa inh 1536	FXIIa inh
CCn1c(=O)cc(SCC(=O)N2CCCCC2)c2ccccc21	-8	13	121*	-1	5	19
CNC(=O)CSc1nc2nc(C)cc(C)n2n1	-15	2	3	-8	0	17
COc1ccc(C(=O)Nc2ccc(N3CCN(C(=O)C(C)C)CC3)cc2)cc1[N+](=O)[O-]	-23	-12	-15	-1	1	10
O=C(c1noc2c1CCc1ccccc1-2)N1CCOCC1	-14	1	72*	-16	-9	-7
COc1ccc(C(=O)COC(=O)c2ccc(NC(C)=O)cc2)cc1[N+](=O)[O-]	0	1	-2	19	6	13
COC(=O)C(C)NC(=O)C1CCCN1S(=O)(=O)c1cc(C)c(Cl)cc1C (stereo unspecified)	-18	17	49*	17	6	48*
CC(C)Cn1c(N)c(C(=O)COC(=O)c2cccc(Cl)c2)c(=O)n(C)c1=O	-14	9	3	77*	3	13
CCCC(=O)Nc1cccc(Oc2nc(C)cc(C)c2C#N)c1	37*	-1	3	-5	5	16
Cc1ccc(N2CCN(CCc3nc4cc(NC(=O)c5ccco5)ccc4n3C)CC2)cc1	-19	-6	0	-28	-6	10
CCOC(=O)CSc1n[nH]c(NC(=O)c2cccc(C(F)(F)F)c2)n1	-18	78*	39	12	-8	15
CN(CCOC(=O)/C=C/c1ccccc1)C(C)(C)C	-14	-8	-17	-12	-8	5
CC(C)Oc1ccc(C2CC(=O)N(Nc3ccc([N+](=O)[O-])cc3[N+](=O)[O-])C2=O)cc1 (stereo unspecified)	-12	-3	1	-5	-1	7
COCC(=O)n1nc(-c2ccccc2)nc1NCc1cccs1	-19	86*	6	-2	3	11
Cc1cccc(OCC(=O)N/N=C\c2cn(C)c3ccccc23)c1	-21	19	-5	-89	2	11
COc1ccc2ccccc2c1/C=N/NC(=O)c1sc(N)c(C#N)c1C	-12	21	64*	21	7	13
O=C(Cc1cccs1)Nc1nnc(CCc2ccccc2)s1	19	54*	43*	1	41*	15
Cc1ccc(C(=O)CSc2nnc(-c3snnc3C)n2C2CC2)cc1	-15	1	2	22	-3	14
CC(=O)Nc1ccc(N=Nc2c(C)[nH]n(C(N)=S)c2=O)cc1	-2	-4	-1	-6	0	5
COc1ccc(C)cc1NC(=O)C1CCN(S(=O)(=O)c2cccc3cccnc23)CC1	-8	-5	1	13	7	18
CCC(=O)NC(O)C(=O)c1ccc(C)cc1 (stereo unspecified)	-14	-3	-12	-45	6	15
CCn1c(SCC(=O)Nc2ccc(C)cc2)nc(O)cc1=O	-27	-2	4	9	2	4
CCC(=O)N1CCc2cc(S(=O)(=O)CCC(=O)NCc3ccc4c(c3)OCO4)ccc21	-10	2	41*	-65	15	15

Screens: PubChem, several laboratories
